The source of these data is article PMC6221542 (Science Advances, 2018).

The subject of assay [1] is methylated H3K9 and H3K27 peptides. In words: Peptide microarray, chromodomain binding profile. The arrangement: species or system human. The method, boiled down: (§1)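 Array of 467 unmodified and modified peptides (desalted, mass-spectrometry checked) printed in triplicate spots on glass slides and probed with chromodomain proteins. Signal intensities converted to z scores per chromodomain using all its intensities: z = (x − mean)/SD. Hierarchical clustering grouped chromodomains into three categories and peptides into six clusters by binding preference.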

The target of a further assay is H3K9me3. Particulars: read-out: Kd H3K9me3; reported Kd of CBX chromodomains; cited from earlier work.
For a further assay, the system named is SUV91 chromodomain. Kind of assay: Peptide microarray binding, SUV91. The arrangement: species or system human. The method, boiled down:
as §1

Entries after “also recorded” stand apart in the source; their conditions may differ. Where no end group is shown, it is not given here.

For orientation: Kd means the concentration at which binding is half-saturated. On to “WT CBX1: WT CBX1 chromodomain, GST fusion, cloned sequence 20-73”, for which the “binding profile toward methylated H3K9 / H3K27 peptides (in words)” value in assay [1] is recorded as “bound predominantly to all three methylated H3K9 peptides”. The Kd on H3K9me3 was 5 µM. Consider “CBX8: CBX8 chromodomain, GST fusion, cloned sequence 8-61 (ERVFAAEALLKRRIRKGRMEYLVKWKGWSQKYSTWEPEENILDARLLAAFEERE; also: GST fusion, end not given here; UniProt Q9HC52 8-61, looked up, fragment)”, for which the “binding profile toward methylated H3K9 / H3K27 peptides (in words)” value in assay [1] is “binding to both methylated H3K9 and H3K27 was confirmed; also recorded: showed signals with di- and trimethylated peptides at both sites”. Take “CBX2: CBX2 chromodomain, GST fusion, cloned sequence 9-66 (EQVFAAECILSKRLRKGKLEYLVKWRGWSSKHNSWEPEENILDPRLLLAFQKKEHEKE; also: GST fusion, end not given here; UniProt Q14781 9-66, looked up, fragment)”: the “binding profile toward methylated H3K9 / H3K27 peptides (in words)” value in assay [1] is “binding to both methylated H3K9 and H3K27 was confirmed; also recorded: higher H3K27 signal intensity compared with those of H3K9”. On to “CBX4: CBX4 chromodomain, GST fusion, cloned sequence 8-65 (EHVFAVESIEKKRIRKGRVEYLVKWRGWSPKYNTWEPEENILDPRLLIAFQNRERQEQ; also: GST fusion, end not given here; UniProt O00257 8-65, looked up, fragment)”, for which the “binding profile toward methylated H3K9 / H3K27 peptides (in words)” value in assay [1] was “binding to both methylated H3K9 and H3K27 was confirmed”.

With “[Ahx]AATASCLIC[K_Me3]YAA [methylated SIRT1 sequence]”, the “binding to SUV91 chromodomain (in words)” value with SUV91 chromodomain was “showed binding”.

Consider “CBX6: CBX6 chromodomain, GST fusion, cloned sequence 8-65 (ERVFAAESIIKRRIRKGRIEYLVKWKGWAIKYSTWEPEENILDSRLIAAFEQKERERE; also: GST fusion, end not given here; UniProt O95503 8-65, looked up, fragment)”, for which the “binding profile toward methylated H3K9 / H3K27 peptides (in words)” value in assay [1] is “binding to both methylated H3K9 and H3K27 was confirmed; also recorded: showed signals with di- and trimethylated peptides at both sites”.
